The results in this text go back to ChEMBL document CHEMBL4190396, “Discovery of Novel Small-Molecule Inhibitors of NF-κB Signaling with Antiinflammatory and Anticancer Properties” (J Med Chem, 2018).

Activity calls are given as the source filed them. The calls are words filed in the database; no cut-off is given here.

The first assay has as its target T1, Toll-like receptor 7 (Homo sapiens) (UniProt Q9NYK1).
T1 sequence (whole entry): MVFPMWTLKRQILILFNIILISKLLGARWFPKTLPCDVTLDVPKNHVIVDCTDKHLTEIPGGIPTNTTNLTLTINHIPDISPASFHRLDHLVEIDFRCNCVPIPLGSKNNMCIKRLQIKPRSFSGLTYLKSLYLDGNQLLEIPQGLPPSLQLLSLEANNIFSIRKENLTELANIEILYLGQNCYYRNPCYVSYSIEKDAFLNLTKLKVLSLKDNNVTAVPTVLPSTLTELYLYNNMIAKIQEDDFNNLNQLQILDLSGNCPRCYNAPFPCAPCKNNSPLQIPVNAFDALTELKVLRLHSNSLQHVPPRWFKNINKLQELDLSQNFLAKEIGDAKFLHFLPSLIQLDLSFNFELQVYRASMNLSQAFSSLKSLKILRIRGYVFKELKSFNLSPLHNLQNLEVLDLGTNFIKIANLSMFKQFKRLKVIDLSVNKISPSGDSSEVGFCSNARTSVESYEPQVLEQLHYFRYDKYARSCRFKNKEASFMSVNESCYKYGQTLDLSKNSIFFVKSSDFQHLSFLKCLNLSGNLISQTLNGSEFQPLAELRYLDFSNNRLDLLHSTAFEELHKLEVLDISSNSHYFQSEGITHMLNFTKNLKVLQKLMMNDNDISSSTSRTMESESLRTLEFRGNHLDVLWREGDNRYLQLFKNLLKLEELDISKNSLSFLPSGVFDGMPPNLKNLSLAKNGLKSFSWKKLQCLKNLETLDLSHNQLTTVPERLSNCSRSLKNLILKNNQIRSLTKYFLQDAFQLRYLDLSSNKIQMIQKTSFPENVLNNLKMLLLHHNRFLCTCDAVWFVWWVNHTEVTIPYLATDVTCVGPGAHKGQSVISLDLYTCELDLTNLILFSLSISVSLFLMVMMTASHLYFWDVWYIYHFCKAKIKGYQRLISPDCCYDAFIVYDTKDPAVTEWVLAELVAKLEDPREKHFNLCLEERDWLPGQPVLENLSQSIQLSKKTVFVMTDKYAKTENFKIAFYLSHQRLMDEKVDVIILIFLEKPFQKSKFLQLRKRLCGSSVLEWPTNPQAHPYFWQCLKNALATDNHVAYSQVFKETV
Nature of the assay: Inhibition of human TLR7 expressed in HEK293 cells assessed as decrease in R848-induced NF-kappaB activation-mediated SEAP production at 40 uM after 24 hrs by Quanti-blue-based assay relative to control. In kind it is cell-based. The essentials: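 Screening mode: HEK hTLR7 cells, 20,000/well in duplicate, stimulated with R848 1 µg/mL, library compounds at 40 µM; triptolide 40 nM positive control, 0.4% DMSO negative control; SEAP read by QUANTI-Blue.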
The term inhibition denotes the relative decrease from the control value, in per cent. For `Cc1nc(C(=O)NNC(=O)c2cc(Cl)cc(Cl)c2)cs1`, the inhibition stood at 24%.
For the compound `COC(=O)c1cccc(C(=O)NNC(=O)c2csc(C)n2)c1`, the inhibition came out at 9%.
As to `Cc1nc(C(=O)NNC(=O)c2cccc(C#N)c2)cs1`, the inhibition turned out to be 6.4%.
Same read-out and setting: to `Cc1nc(C(=O)NNC(=O)c2cccc(O)c2)cs1` belongs 18%; to `CC(C)c1cc(C(=O)NNC(=O)c2ccc(Cl)cc2)[nH]n1`, 11%.
For `Nc1nccnc1C(=O)NNC(=O)c1ccccc1C(F)(F)F`, the inhibition was determined as 23%.
Take `O=C(NNC(=O)c1nccs1)c1ccc(Cl)cc1`: the inhibition stood at 24%.
The same measure, in the same setting: to `N#Cc1ccc(C(=O)NNC(=O)c2nccnc2N)cc1` belongs 15%; to `Nc1nccnc1C(=O)NNC(=O)c1ccc(OC(F)(F)F)cc1`, 72%.
In the case of `Nc1nccnc1C(=O)NNC(=O)c1cccnc1`, the inhibition turned out to be 12%.
The same measure, in the same setting: in the case of `O=C(NNC(=O)c1ccccn1)c1ccc(OC(F)(F)F)cc1` it was 79.8%; in that of `Nc1nccnc1C(=O)NNC(=O)c1ccc(Cl)cc1`, 42%.
Take `Cc1nc(C(=O)NNC(=O)c2ccccn2)cs1`: the inhibition amounted to 73%.
For the compound `O=C(NNC(=O)c1csc(-c2cccnc2)n1)c1ccccn1`, the inhibition amounted to 86%.
Turning to `Nc1ncc(Cl)nc1C(=O)NNC(=O)c1cccc(C(F)(F)F)c1`, the inhibition amounted to 21%.
In the case of `Nc1ncccc1C(=O)NNC(=O)c1cccc(C(F)(F)F)c1`, the inhibition was 22%.
For the compound `O=C(NNC(=O)c1ncccc1O)c1ccc(Br)cc1`, the inhibition amounted to 96.2%.
Regarding `O=C(NNC(=O)c1nccnc1Cl)c1cccc(C(F)(F)F)c1`, the inhibition came to 19%.
Same read-out and setting: to `O=C(NNC(=O)c1ccccn1)c1ccc(Cl)cc1` belongs 76%; to `O=C(NNC(=O)c1ccccn1)c1ccc(Br)cc1`, 82.3%; to `Cc1nc(C(=O)NNC(=O)c2cccc(Cl)c2)cs1`, 40%.
On to `O=C(NNC(=O)c1csc(-c2ccccc2)n1)c1ccccn1`, for which the inhibition came out at 98.8%.
The same measure, in the same setting: in the case of `Nc1nccnc1C(=O)NNC(=O)c1ccc(F)cc1F` it was 26%; in that of `O=C(NNC(=O)c1ncccc1O)c1ccc(C(F)(F)F)cc1`, 97.4%.
Still for that read-out and setting: to `Cc1nc(C(=O)NNC(=O)c2ccncc2)cs1` belongs 19.5%.
Turning to `Nc1nccnc1C(=O)NNC(=O)c1ccc(O)cc1`, the inhibition is 17.7%.
Same read-out and setting: to `O=C(NNC(=O)c1csc(-c2ccncc2)n1)c1ccccn1` belongs 33%; to `Cc1nc(C(=O)NNC(=O)c2ccc(Cl)cc2)cs1`, 51%.
For `O=C(NNC(=O)c1ncccc1O)c1ccc(Cl)cc1`, the inhibition came to 81%.
The same measure, in the same setting: in the case of `O=C(NNC(=O)c1ccccn1)c1ccc(C(F)(F)F)cc1` it was 85.4%.
Regarding `Nc1nccnc1C(=O)NNC(=O)c1ccc(Br)cc1`, the inhibition turned out to be 36.2%.
In the case of `O=C(NNC(=O)c1ncccc1O)c1cccc(C(F)(F)F)c1`, the inhibition worked out at 96%.
Still for that read-out and setting: to `Cc1ccc2c(Cl)c(C(=O)NNC(=O)c3ccc(Cl)cc3)sc2c1` belongs 16.7%.
On the same count and under the same terms, to `CCCCCCNC(=O)c1ccc(C(=O)NNC(=O)c2nccnc2N)cc1` belongs 17%; to `CC(C)c1nc(C(=O)NNC(=O)c2ccccn2)cs1`, 94.2%; to `Nc1nccnc1C(=O)NNC(=O)c1ccc([N+](=O)[O-])cc1Cl`, 23%.
On to `O=C(NNC(=O)c1cnccn1)c1cccc(C(F)(F)F)c1`, for which the inhibition amounted to 29%.
Regarding `O=C(NNC(=O)c1ncccc1O)c1ccc(OC(F)(F)F)cc1`, the inhibition came out at 96.5%.
Same read-out and setting: to `Nc1cccnc1C(=O)NNC(=O)c1cccc(C(F)(F)F)c1` belongs 83.1%; to `Cc1nc(C(=O)NNC(=O)c2cccc(Br)c2)cs1`, 30.6%.
Take `Cc1nc(C(=O)NNC(=O)c2cccc(OC(F)(F)F)c2)cs1`: the inhibition was found to be 26%.
On the same count and under the same terms, in the case of `O=C(NNC(=O)c1cc2ccccc2[nH]1)c1ccc(Cl)cc1` it was 13%; in that of `COc1ccc(C(=O)NNC(=O)c2nccnc2N)cc1`, 20.4%; in that of `Nc1nccnc1C(=O)NNC(=O)c1c(Cl)cccc1Cl`, 28%.
Still for that read-out and setting: in the case of `COc1cccc(C(=O)NNC(=O)c2csc(C)n2)c1` it was 24%.
Still for that read-out and setting: in the case of `Cc1nc(C(=O)NNC(=O)c2cccc(F)c2)cs1` it was 21.1%.
For the compound `Cc1nc(C(=O)NNC(=O)c2ccccc2Cl)cs1`, the inhibition worked out at 6%.
With `Nc1nccnc1C(=O)NNC(=O)c1ccc(C(F)(F)F)cc1`, the inhibition is 79%.
Still for that read-out and setting: to `Cc1nc(C(=O)NNC(=O)c2cccc(C(F)(F)F)c2)cs1` belongs 31%; to `Cc1nc(C(=O)NNC(=O)c2cccnc2)cs1`, 21%.
The same measure, in the same setting: in the case of `CCCC1Nc2nccnc2C(=O)N1NC(=O)c1cccc(C(F)(F)F)c1` (configuration not stated) it was 21%; in that of `O=C(NNC(=O)c1ccccn1)c1cccc(C(F)(F)F)c1`, 88%.
On the same count and under the same terms, to `Nc1nccnc1C(=O)NNC(=O)c1cccc(C(F)(F)F)c1` belongs 68%; to `COC(=O)c1ccc(C(=O)NNC(=O)c2nccnc2N)cc1`, 18%; to `Nc1ncc(Br)nc1C(=O)NNC(=O)c1cccc(C(F)(F)F)c1`, 18.2%.
Consider `Cc1ncc(C(=O)NNC(=O)c2ccc(Cl)cc2)s1`, for which the inhibition is 17%.

A further assay has as its target T1, Toll-like receptor 7 (Homo sapiens). Description: Inhibition of human TLR7 expressed in HEK293 cells assessed as decrease in R848-induced NF-kappaB activation-mediated SEAP production at 5 uM after 24 hrs by Quanti-blue-based assay relative to control. In kind it is cell-based.
For `COc1ccc(-c2nc(C(=O)NNC(=O)c3ccccn3)cs2)cc1`, the inhibition was 80.3%.
With `O=C(NNC(=O)c1csc(-c2cccc(Br)c2)n1)c1ccccn1`, the inhibition is 97.6%.
In the case of `O=C(NNC(=O)c1csc(-c2ccc(C(F)(F)F)cc2)n1)c1ccccn1`, the inhibition was determined as 96.1%.
With `Cc1ccc(-c2nc(C(=O)NNC(=O)c3ccccn3)cs2)cc1`, the inhibition is 88.2%.
Consider `O=C(NNC(=O)c1csc(-c2cc(Cl)cc(Cl)c2)n1)c1ccccn1`, for which the inhibition came out at 99.1%.
On the same count and under the same terms, to `O=C(NNC(=O)c1csc(-c2cccc(Cl)c2Cl)n1)c1ccccn1` belongs 99.9%; to `O=C(NNC(=O)c1csc(-c2cccc(C(F)(F)F)c2)n1)c1ccccn1`, 96.7%; to `CN(C)c1ccc(-c2nc(C(=O)NNC(=O)c3ccccn3)cs2)cc1`, 93.1%.
As to `O=C(NNC(=O)c1csc(-c2cccc(Cl)c2)n1)c1ccccn1`, the inhibition was determined as 93.7%.
Still for that read-out and setting: in the case of `O=C(NNC(=O)c1csc(-c2ccc(F)cc2)n1)c1ccccn1` it was 65%; in that of `CCc1ccc(-c2nc(C(=O)NNC(=O)c3ccccn3)cs2)cc1`, 91.9%.
On the same count and under the same terms, to `COc1ccc(-c2nc(C(=O)NNC(=O)c3ccccn3)cs2)cc1OC` belongs 66%; to `O=C(NNC(=O)c1csc(-c2cccc(F)c2)n1)c1ccccn1`, 79%.
Same read-out and setting: in the case of `O=C(NNC(=O)c1csc(-c2ccc(Cl)cc2)n1)c1ccccn1` it was 91%.

The next assay has the same target. Nature of the assay: Inhibition of human TLR7 expressed in HEK293 cells assessed as decrease in R848-induced NF-kappaB activation-mediated SEAP production at 30 uM after 24 hrs by Quanti-blue-based assay relative to control. In kind it is cell-based.
As to `Cc1nc(C(=O)NNC(=O)c2ccc(Cl)cc2)cs1`, the inhibition result was “Active”.
`Nc1nccnc1C(=O)NNC(=O)c1cccc(C(F)(F)F)c1`: the inhibition entry is “Active”.
